The values that follow come from ChEMBL document CHEMBL2321868, “The discovery of novel potent trans-3,4-disubstituted pyrrolidine inhibitors of the human aspartic protease renin from in silico three-dimensional (3D) pharmacophore searches” (J Med Chem, 2013).

Data set [1] can be described thus: Plasma clearance in Sprague-Dawley rat at 2 mg/kg, iv by HPLC-MS analysis. Also on record: dose 2 mg/kg, route intravenous. It is filed as ADME, organism-based. In outline:
(§1)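 Cannulated, fed Sprague–Dawley rats were given 2 mg/kg intravenously and 6 mg/kg orally. Oral bioavailability came from the two routes. t1/2, plasma clearance and Vdss were estimated. Oral Cmax and AUC were taken over 0–24 h.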

Data set [2] concerns Rattus norvegicus. As to the kind of experiment: Antihypertensive activity in double transgenic rat overexpressing human renin and angiotensinogen assessed as reduction in mean arterial pressure at 6 to 30 mg/kg, po after 12 hrs. It is filed as functional, organism-based. The note with it: Artery. In outline: (§2)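 Double-transgenic rats overexpressing human renin and human angiotensinogen, with telemetry. Each received a single oral dose of 6 or 30 mg/kg. The read-out was mean arterial pressure, reported as the peak change from dosing.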

The subject of data set [3] is Rattus norvegicus. The experiment in a line: Antihypertensive activity in double transgenic rat overexpressing human renin and human angiotensinogen assessed as reduction in mean arterial pressure at 30 mg/kg, po. It is filed as functional, Artery. In outline:
as §2

Data set [4] relates to Rattus norvegicus. As to the kind of experiment: Antihypertensive activity in po dosed double transgenic rat overexpressing human renin and human angiotensinogen assessed as reduction in mean arterial pressure. The conditions noted are these: Artery. Type of data set: functional, organism-based. In outline: as §2
The nature of data set [5]: AUC (0 to 24 hrs) in jugular vein cannulated Sprague-Dawley rat at 6 mg/kg, po by HPLC-MS analysis. It is filed as ADME, organism-based. Also on record: time < 24 hr, dose 6 mg/kg, route oral. The conditions noted are these: plasma. In outline: as §1
Data set [6] can be described thus: Volume of distribution at steady state in jugular vein cannulated Sprague-Dawley rat at 2 mg/kg, iv by HPLC-MS analysis. Type of data set: ADME, organism-based. Set-up: dose 2 mg/kg, route intravenous. The conditions noted are these: in vivo, read-out: Vdss. Put shortly:
as §1

Data set [7] in a line: Oral bioavailability in jugular vein cannulated Sprague-Dawley rat at 6 mg/kg by HPLC-MS analysis. It is filed as ADME, organism-based. The conditions noted are these: in vivo. Put shortly:
as §1

Data set [8] is described as follows: Half life in jugular vein cannulated Sprague-Dawley rat at 2 mg/kg, iv by HPLC-MS analysis. It is filed as ADME, organism-based. The conditions noted are these: in vivo. Set-up: dose 2 mg/kg, route intravenous. In outline: as §1
For data set [9], the target named is Voltage-gated inwardly rectifying potassium channel KCNH2 (Homo sapiens, UniProt Q12809). The experiment in a line: Inhibition of human ERG by dofetilide binding assay. In outline:
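hERG affinity from an in vitro dofetilide binding assay. The IC50 is the mean of two independent measurements.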

The target of data set [10] is 5-hydroxytryptamine receptor 2B (Homo sapiens, UniProt P41595). The experiment in a line: Inhibition of 5-HT2B (unknown origin).
Sequence of 5-hydroxytryptamine receptor 2B (P41595 whole entry): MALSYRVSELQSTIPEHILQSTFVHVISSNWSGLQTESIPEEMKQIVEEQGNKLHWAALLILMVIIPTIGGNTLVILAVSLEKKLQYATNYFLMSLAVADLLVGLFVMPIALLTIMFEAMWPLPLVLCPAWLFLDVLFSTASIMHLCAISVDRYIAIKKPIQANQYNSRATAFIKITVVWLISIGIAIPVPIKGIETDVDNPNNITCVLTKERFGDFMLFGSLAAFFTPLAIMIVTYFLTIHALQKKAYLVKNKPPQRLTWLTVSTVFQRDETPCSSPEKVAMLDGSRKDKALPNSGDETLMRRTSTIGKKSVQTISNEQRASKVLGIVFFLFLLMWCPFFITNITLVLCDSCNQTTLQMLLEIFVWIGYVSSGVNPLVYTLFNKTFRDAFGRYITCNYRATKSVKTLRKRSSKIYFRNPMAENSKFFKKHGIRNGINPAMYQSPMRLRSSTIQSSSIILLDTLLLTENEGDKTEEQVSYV
The target in data set [11] is 5-hydroxytryptamine receptor 2A (Homo sapiens, UniProt P28223). As to the kind of experiment: Inhibition of 5-HT2A (unknown origin).
Sequence of 5-hydroxytryptamine receptor 2A (P28223 whole entry): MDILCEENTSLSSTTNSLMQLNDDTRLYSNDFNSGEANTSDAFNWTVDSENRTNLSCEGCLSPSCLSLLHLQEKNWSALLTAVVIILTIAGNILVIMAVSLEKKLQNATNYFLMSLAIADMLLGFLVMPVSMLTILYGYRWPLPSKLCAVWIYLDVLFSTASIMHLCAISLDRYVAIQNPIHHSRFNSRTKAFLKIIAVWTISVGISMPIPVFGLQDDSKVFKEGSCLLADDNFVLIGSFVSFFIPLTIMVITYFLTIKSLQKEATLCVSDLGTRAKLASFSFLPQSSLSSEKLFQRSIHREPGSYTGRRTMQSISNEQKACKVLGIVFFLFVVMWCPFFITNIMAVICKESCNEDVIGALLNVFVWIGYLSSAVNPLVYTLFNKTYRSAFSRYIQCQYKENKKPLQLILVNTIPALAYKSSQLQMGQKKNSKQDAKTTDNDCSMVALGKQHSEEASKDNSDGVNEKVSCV
The next data set concerns the target T1, Beta-secretase 2 (Homo sapiens, UniProt Q9Y5Z0).
T1 sequence (Q9Y5Z0 whole entry): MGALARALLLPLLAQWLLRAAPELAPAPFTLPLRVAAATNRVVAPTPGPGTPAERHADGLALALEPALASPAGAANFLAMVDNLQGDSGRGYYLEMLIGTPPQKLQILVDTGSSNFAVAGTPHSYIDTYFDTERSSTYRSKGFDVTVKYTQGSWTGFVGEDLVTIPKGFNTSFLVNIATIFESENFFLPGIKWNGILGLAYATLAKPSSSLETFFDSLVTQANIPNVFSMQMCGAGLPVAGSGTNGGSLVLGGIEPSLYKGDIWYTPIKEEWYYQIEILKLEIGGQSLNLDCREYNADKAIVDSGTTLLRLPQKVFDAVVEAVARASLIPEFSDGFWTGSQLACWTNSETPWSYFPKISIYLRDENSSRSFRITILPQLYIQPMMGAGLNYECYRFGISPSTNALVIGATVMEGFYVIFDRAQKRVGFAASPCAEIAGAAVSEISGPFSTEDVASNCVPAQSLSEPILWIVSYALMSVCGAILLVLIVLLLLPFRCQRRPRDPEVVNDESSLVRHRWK
The experiment in a line: Inhibition of human recombinant BACE-2 expressed in baculovirus-infected insect sf9 cells using RE( EDANS)-EVNLDAEF-K(DABSYL)-R as substrate incubated for 1 hr prior to substrate addition measured after 1 hr by FRET-based enzymatic assay.

In the next data set the target is Beta-secretase 1 (Homo sapiens, UniProt P56817). As to the kind of experiment: Inhibition of human recombinant BACE-1 expressed in baculovirus-infected insect sf9 cells using RE( EDANS)-EVNLDAEF-K(DABSYL)-R as substrate incubated for 1 hr prior to substrate addition measured after 1 hr by FRET-based enzymatic assay.
Sequence of Beta-secretase 1 (P56817 whole entry): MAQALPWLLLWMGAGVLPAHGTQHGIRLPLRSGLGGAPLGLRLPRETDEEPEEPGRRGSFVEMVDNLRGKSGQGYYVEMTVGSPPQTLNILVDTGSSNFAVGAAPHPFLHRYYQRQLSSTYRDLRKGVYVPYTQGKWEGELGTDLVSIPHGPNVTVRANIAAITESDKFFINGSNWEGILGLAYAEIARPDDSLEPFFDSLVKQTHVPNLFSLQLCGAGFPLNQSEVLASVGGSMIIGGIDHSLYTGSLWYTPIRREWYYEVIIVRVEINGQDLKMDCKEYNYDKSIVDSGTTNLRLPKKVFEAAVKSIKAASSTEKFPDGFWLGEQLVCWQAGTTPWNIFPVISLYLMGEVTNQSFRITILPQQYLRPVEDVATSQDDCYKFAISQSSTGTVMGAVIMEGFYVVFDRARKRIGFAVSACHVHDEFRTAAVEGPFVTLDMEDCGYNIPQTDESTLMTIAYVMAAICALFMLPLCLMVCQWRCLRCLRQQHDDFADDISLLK
Another data set has as its target T2, Gastricsin (Homo sapiens, UniProt P20142).
T2 sequence (P20142 whole entry): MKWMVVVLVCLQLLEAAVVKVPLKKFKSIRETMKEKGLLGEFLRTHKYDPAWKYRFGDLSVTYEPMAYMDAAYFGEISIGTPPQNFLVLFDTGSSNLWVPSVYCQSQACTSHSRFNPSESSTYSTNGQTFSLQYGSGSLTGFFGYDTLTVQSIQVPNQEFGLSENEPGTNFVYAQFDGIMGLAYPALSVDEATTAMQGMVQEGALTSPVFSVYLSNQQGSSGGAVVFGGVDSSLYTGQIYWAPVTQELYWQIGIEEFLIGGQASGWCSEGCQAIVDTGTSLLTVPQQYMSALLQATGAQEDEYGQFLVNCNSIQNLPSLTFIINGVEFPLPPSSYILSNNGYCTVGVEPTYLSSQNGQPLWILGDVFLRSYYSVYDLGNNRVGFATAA
The experiment in a line: Inhibition of human recombinant pepsin C expressed in Escherichia coli using Dabcyl-E-R-Nle-F-L-S-F-P-EDANS as substrate incubated for 1 hr prior to substrate addition measured after 1 hr by FRET-based enzymatic assay.

Data set [12] can be described thus: Inhibition of human recombinant pepsin A expressed in Escherichia coli using Dabcyl-E-R-Nle-F-L-S-F-P-EDANS as substrate incubated for 1 hr prior to substrate addition measured after 1 hr by FRET-based enzymatic assay.
The target of another data set is T3, Renin (Homo sapiens, UniProt P00797).
T3 sequence (P00797 whole entry): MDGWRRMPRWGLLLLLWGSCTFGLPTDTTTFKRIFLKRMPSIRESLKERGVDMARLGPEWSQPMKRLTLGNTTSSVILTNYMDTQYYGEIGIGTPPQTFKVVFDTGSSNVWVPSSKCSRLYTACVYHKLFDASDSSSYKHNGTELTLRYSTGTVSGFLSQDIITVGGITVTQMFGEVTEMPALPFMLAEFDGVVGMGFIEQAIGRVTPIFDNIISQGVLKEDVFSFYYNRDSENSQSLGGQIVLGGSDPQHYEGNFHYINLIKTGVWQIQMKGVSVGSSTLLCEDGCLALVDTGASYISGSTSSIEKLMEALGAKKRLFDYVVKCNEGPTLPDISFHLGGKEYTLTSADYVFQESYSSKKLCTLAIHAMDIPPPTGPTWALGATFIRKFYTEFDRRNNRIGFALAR
The experiment in a line: Inhibition of human recombinant renin expressed in CHO cells using RE(EDANS)IHPFHLVIHTK(Dabcyl)R as substrate incubated for 1 hr prior to substrate addition measured after 2 hrs by FRET-based enzymatic assay.

In data set [13] the test system is Rattus norvegicus. As to the kind of experiment: Antihypertensive activity in double transgenic rat overexpressing human renin and human angiotensinogen assessed as reduction in mean arterial pressure at 6 mg/kg, po. Type of data set: functional, Artery. In outline: as §2

Active and inactive are the calls of the source. A value given as a limit tells only on which side of the number the result lay.

Sequence of Voltage-gated inwardly rectifying potassium channel KCNH2 (Q12809 whole entry): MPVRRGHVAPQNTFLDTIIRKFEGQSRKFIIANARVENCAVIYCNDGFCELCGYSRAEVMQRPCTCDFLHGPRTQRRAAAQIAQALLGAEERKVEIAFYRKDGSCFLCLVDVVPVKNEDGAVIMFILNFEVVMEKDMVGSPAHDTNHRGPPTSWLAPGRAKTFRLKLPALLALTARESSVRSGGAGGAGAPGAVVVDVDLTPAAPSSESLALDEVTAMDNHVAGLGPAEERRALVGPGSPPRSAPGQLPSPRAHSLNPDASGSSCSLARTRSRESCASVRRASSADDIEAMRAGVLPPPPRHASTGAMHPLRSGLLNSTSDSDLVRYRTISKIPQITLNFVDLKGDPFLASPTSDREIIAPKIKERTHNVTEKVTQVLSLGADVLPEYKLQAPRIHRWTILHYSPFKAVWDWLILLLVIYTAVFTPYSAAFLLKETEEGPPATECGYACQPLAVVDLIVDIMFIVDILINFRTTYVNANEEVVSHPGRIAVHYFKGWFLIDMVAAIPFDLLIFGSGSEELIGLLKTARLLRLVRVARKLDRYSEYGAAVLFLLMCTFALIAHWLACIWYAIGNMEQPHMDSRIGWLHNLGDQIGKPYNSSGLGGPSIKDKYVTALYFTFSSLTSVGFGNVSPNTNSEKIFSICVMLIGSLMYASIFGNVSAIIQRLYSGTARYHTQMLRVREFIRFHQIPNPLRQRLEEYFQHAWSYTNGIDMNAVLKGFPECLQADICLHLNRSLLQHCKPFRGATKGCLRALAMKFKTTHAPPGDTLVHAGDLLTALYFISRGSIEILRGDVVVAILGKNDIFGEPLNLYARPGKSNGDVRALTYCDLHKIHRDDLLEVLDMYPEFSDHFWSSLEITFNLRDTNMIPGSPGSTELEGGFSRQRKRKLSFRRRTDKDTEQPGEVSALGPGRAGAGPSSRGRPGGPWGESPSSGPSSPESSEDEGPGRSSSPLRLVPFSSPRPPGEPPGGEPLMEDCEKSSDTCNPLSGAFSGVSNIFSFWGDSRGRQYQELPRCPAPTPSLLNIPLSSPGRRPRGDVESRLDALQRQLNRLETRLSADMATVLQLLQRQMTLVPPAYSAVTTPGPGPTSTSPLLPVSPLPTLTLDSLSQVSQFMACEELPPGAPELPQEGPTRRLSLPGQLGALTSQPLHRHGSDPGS

`COCCCOc1cc(C(=O)N(C[C@@H]2CNC[C@H]2Cc2ccccc2)C(C)C)ccc1OC.Cl` showed a clearance in data set [1] of 25 mL/min/kg. In the data set with Rattus norvegicus [2], the outcome was Active. The Activity is 35 mmHg in the data set with Rattus norvegicus [3], “Dose-dependent effect” with Rattus norvegicus [4] and 15 mmHg in the data set with Rattus norvegicus [13]. In addition, in [5], the area under the curve AUC(0-t) at 24 h turned out to be 4.81 µM·h. Also, in [6], the Vd was determined as 2.8 L/kg. In addition, the bioavailability in data set [7] was 53%. This compound showed a half-life in data set [8] of 2 h. For the same compound, the IC50 in [9] was 14.5 µM; in [10], > 1 µM; in data set [11], > 1 µM; at Beta-secretase 2, > 30 µM; on Beta-secretase 1 it was > 30 µM; on Gastricsin, > 30 µM. The 50% inhibitory concentration (IC50) is > 30 µM in data set [12] and 0.17 µM on Renin.

The clearance is the volume of plasma or blood freed of the substance per unit of time. The term AUC(0-t) denotes exposure summed from dosing to a finite time, without extrapolation to infinity. For orientation: bioavailability means dose-corrected exposure relative to a reference, in per cent. Lower therefore signals poor availability. The half-life is the time needed for the level to fall by half in the phase considered. Low values mean rapid decline, high ones slow decline. A word on the IC50: it is the concentration that inhibits the measured activity by half.
